Results on 2 molecules are retold here after ChEMBL document CHEMBL3286338, “SAR studies on hydropentalene derivatives--Important core units of biologically active tetramic acid macrolactams and ptychanolides” (Bioorg Med Chem, 2014).

Broadly, the IC50 is the concentration at which inhibition is half-maximal. A low value points to inhibition by little substance.

Experiment [1] relates to L929. Nature of the experiment: Antiproliferative activity against mouse L929 cells by MTT assay. Type of experiment: functional, cell-based. The procedure, abridged: (§1)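 Cells kept in supplier-recommended media at 37 °C, 10% CO2. Serial dilutions added to a cell suspension (50,000 per mL) and incubated 5 d alongside blank and solvent controls. MTT then added to 0.5 mg mL^-1 final for 2 h, and formazan precipitate collected by centrifugation. Run as two parallel experiments; activity taken as mean relative to controls set at 100%.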
Background: Formazan colour is commonly taken as a measure of viable cells.

Experiment [2] can be described thus: Antiproliferative activity against human KB-3-1 cells by MTT assay. Type of experiment: functional, cell-based. The procedure, abridged:
as §1

Experiment [3] deals with L929. As to the kind of experiment: Effect on microtubule polymerization in mouse L929 cells at 0.4 ug/ml by impedance profiling. Type of experiment: cell-based. The procedure, abridged: (§2)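 L-929 cell cultures incubated with compound while impedance was recorded over time. The time-dependent impedance curves served as a mode-of-action fingerprint and were compared statistically, by cluster analysis, against curves from a set of reference compounds. Controls received methanol.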

Experiment [4] relates to L929. As to the kind of experiment: Effect on spindle formation in mouse L929 cells at 0.4 ug/ml by impedance profiling. The format is cell-based. The procedure, abridged: as §2
A short description of experiment [5]: Cytotoxicity against Potorous tridactylus PtK2 cells by MTT assay. The format is functional, cell-based. The procedure, abridged: as §1
The subject of experiment [6] is PtK2. As to the kind of experiment: Effect on microtubular network in Potorous tridactylus PtK2 cells at 4 ug/ml for overnight incubation by DAPI staining analysis. Type of experiment: functional, cell-based. Summed up: (§3)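 PtK2 cells on glass coverslips incubated overnight with compound or with methanol only. For alpha-tubulin staining, fixed in cold (-20 °C) MeOH/acetone (1:1) for 10 min, then probed with primary antibody. DNA counterstained. Microtubular network, mitotic spindles and chromosome distribution assessed by fluorescence microscopy.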

Experiment [7] deals with PtK2. As to the kind of experiment: Effect on mitotic spindle in Potorous tridactylus PtK2 cells at 4 ug/ml for overnight incubation by DAPI staining analysis. Type of experiment: functional, cell-based. Summed up:
as §3

Experiment [8] relates to PtK2. As to the kind of experiment: Effect on chromosme distribution in Potorous tridactylus PtK2 cells at 4 ug/ml for overnight incubation by DAPI staining analysis. Type of experiment: functional, cell-based. The procedure, abridged: as §3
The target of the next experiment is Tubulin (Sus scrofa) (UniProt P02554+P02550). Nature of the experiment: Inhibition of porcine tubulin polymerization at 500 ug/ml by fluorescence analysis. The format is protein assay. Summed up: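 Porcine tubulin (kit master mix with buffer, glycerol and GTP) mixed with compound at a 5:50 volume ratio. Placed at once in a fluorimeter at 37 °C. Polymerization followed by incorporation of a fluorescent reporter, read at 460 nm (excitation 340 nm) for about 1 h. Methanol and nocodazole served as controls.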

Experiment [9] relates to PtK2. As to the kind of experiment: Effect on F-actin cytoskeleton in Potorous tridactylus PtK2 cells at 3 ug/ml for overnight incubation by DAPI staining analysis. Type of experiment: cell-based. The procedure, abridged:
(§4)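 PtK2 cells grown on glass coverslips and exposed to compound overnight, with methanol-only controls. Fixed in 3.7% formalin for 10 min, permeabilized with 0.1% Triton X-100 for 5 min, then stained with Alexa Fluor 488 phalloidin (1:100) for 1 h. F-actin (green) and DNA (blue) examined by fluorescence microscopy.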

Experiment [10] deals with L929. As to the kind of experiment: Effect on microtubule polymerization in mouse L929 cells at 0.6 ug/ml by impedance profiling. Type of experiment: cell-based. Summed up: as §2
Experiment [11] concerns L929. As to the kind of experiment: Effect on spindle formation in mouse L929 cells at 0.6 ug/ml by impedance profiling. The format is cell-based. The procedure, abridged: as §2
Experiment [12] concerns PtK2. Nature of the experiment: Effect on F-actin cytoskeleton in Potorous tridactylus PtK2 cells at 2 ug/ml for overnight incubation by DAPI staining analysis. The format is cell-based. Summed up:
as §4

The next experiment is filed under the species Homo sapiens. As to the kind of experiment: Induction of actin polymerization (unknown origin) at 28 ug/ml after 20 mins by fluorescence analysis. Summed up: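 Pyrene-labelled muscle actin used, with pyrene fluorescence reporting polymerization state. Baseline read 3 min, then compound or methanol added and read a further 20 min. Polymerization then started with 10X actin polymerization buffer and read for 1 h.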

The structures appear in SMILES notation. Calls of active or inactive are those of the source. The calls are words filed in the database; no cut-off is given here.

Chain of Tubulin (Sus scrofa) (P02550 whole entry, looked up): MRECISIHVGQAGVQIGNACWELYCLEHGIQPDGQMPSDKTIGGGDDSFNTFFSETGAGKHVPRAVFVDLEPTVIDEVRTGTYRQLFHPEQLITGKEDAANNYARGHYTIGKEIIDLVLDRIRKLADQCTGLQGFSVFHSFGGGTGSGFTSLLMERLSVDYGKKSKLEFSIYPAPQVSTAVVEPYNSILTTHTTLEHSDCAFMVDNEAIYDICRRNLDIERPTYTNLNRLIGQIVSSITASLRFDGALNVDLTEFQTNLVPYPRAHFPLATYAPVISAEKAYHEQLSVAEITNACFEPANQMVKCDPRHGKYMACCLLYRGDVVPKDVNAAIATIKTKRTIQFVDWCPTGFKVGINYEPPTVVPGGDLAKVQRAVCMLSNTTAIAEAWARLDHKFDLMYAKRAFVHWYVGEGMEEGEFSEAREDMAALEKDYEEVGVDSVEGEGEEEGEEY
Chain of Tubulin (Sus scrofa) (P02554 whole entry, looked up): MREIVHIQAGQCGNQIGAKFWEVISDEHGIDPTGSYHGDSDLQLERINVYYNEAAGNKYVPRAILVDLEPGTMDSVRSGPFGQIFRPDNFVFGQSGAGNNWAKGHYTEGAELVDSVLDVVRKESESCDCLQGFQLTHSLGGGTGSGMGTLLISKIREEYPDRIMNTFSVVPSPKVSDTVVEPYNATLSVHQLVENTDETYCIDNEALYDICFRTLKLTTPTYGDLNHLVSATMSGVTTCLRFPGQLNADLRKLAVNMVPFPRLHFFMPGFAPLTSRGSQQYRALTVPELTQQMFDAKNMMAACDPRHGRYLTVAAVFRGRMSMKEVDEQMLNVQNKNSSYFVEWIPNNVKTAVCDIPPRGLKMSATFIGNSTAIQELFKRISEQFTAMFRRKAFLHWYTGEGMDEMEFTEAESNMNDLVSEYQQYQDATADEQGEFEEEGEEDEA

In the case of `O=C1C=C[C@H]2C(=O)C=C[C@@H]12`, the IC50 in the experiment with L929 [1] came out at 3 µM; in experiment [2], 6 µM; in [5], 3 µM. In addition, the result with L929 [3], in the experiment on L929 [4], in the experiment with PtK2 [6], in the experiment on PtK2 [7] and in the experiment on PtK2 [8] was Active. Besides, the inhibition entry on Tubulin (Sus scrofa) is “Active”. The outcome with PtK2 [9] was inactive.
Regarding `C#CC(=O)O[C@H]1C[C@@H]2CC3(C[C@@H]2C1)OCC(C)(C)CO3`, the results for the IC50 (in the experiment on L929 [1]; in [2]; in experiment [5]) were 2.2 µM, 21.6 µM and 3 µM, respectively. For the same molecule, the outcome in the experiment on L929 [10], in the experiment on L929 [11], in the experiment with PtK2 [6], in the experiment with PtK2 [7], in the experiment on PtK2 [8] and in the experiment with PtK2 [12] was Active. Also, the result in the experiment listed under Homo sapiens was Active. Besides, the inhibition entry on Tubulin (Sus scrofa) is “Active”.
